# Measured values published in ChEMBL document CHEMBL1250469, “Design, synthesis, and biological evaluation of ketoprofen analogs as potent cyclooxygenase-2 inhibitors” (Bioorg Med Chem, 2010).
# Species on record: Ovis aries
# Assay: Selectivity index, ratio of IC50 for sheep COX1 to IC50 for COX2
# Procedure, shortened: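 Ratio of IC50 for COX-1 to IC50 for COX-2. Both come from the ovine chemiluminescent COX assay, with arachidonic acid as substrate and a naphthalene hydrazide luminescence read-out. Each IC50 is the mean of two determinations.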
row,Structure (SMILES),Ratio IC50
1,CC(=O)Nc1ccc(-c2cc(C(=O)O)c3cc(C(=O)c4ccccc4)ccc3n2)cc1,256
2,CS(=O)(=O)c1ccc(-c2cc(C(=O)O)c3cc(C(=O)c4ccccc4)ccc3n2)cc1,317
3,CC(=O)Nc1ccc(-c2cc(C(=O)O)c3cccc(C(=O)c4ccccc4)c3n2)cc1,115
4,CS(=O)(=O)c1ccc(-c2cc(C(=O)O)c3cccc(C(=O)c4ccccc4)c3n2)cc1,231
5,[N-]=[N+]=Nc1ccc(-c2cc(C(=O)O)c3cc(C(=O)c4ccccc4)ccc3n2)cc1,> 1300
6,[N-]=[N+]=Nc1ccc(-c2cc(C(=O)O)c3cccc(C(=O)c4ccccc4)c3n2)cc1,1150
